The values that follow come from ChEMBL document CHEMBL2069204, “N-1-Alkyl-2-oxo-2-aryl amides as novel antagonists of the TRPA1 receptor” (Bioorg Med Chem Lett, 2012).

Series [1] has as its target T1, Transient receptor potential cation channel subfamily A member 1 (Homo sapiens, UniProt O75762). The series can be described thus: Antagonist activity at human TRPA1 expressed in HEK293 cells assessed as inhibition of Ca2+-induced intracellular calcium flux by FLIPR assay. It counts as functional, cell-based. A digest of the protocol:
(§1)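 Fluorescence-based TRPA1 antagonist assay with the agonist as the stimulus: Ca2+ for line 1 and Zn2+ for line 2. Results are reported as pIC50. Compounds with pIC50 > 5 were checked by automated electrophysiology on IonWorks to exclude autofluorescence artefacts. The IC50s from the two agonist formats were pooled and treated as one data set.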
In general terms: Calcium assays in cells follow changes in intracellular calcium, usually with a dye or a luminescent sensor.

Series [2] is described as follows: Solubility of the compound in phosphate buffer at pH 7.4 by dried DMSO method. It counts as physicochemical. The method, boiled down: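 Measured by the 'dried DMSO' method in phosphate buffer at pH 7.4. Results are binned as low (<1–5 μM), medium (5–25 μM) or good (>25 μM).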
The target of series [3] is T1, Transient receptor potential cation channel subfamily A member 1. The series can be described thus: Antagonist activity at human TRPA1 expressed in HEK293 cells assessed as inhibition of Zn2+-induced intracellular calcium flux by FLIPR assay. It counts as functional, cell-based. The method, boiled down: as §1
Series [4] is described as follows: Metabolic stability in human microsomes assessed as glutathione adduct formation.

≈ marks a conversion by molar mass, not a printed value. Calls of active or inactive are those of the source. No cut-off for these calls is given here.

T1 sequence (O75762 whole entry): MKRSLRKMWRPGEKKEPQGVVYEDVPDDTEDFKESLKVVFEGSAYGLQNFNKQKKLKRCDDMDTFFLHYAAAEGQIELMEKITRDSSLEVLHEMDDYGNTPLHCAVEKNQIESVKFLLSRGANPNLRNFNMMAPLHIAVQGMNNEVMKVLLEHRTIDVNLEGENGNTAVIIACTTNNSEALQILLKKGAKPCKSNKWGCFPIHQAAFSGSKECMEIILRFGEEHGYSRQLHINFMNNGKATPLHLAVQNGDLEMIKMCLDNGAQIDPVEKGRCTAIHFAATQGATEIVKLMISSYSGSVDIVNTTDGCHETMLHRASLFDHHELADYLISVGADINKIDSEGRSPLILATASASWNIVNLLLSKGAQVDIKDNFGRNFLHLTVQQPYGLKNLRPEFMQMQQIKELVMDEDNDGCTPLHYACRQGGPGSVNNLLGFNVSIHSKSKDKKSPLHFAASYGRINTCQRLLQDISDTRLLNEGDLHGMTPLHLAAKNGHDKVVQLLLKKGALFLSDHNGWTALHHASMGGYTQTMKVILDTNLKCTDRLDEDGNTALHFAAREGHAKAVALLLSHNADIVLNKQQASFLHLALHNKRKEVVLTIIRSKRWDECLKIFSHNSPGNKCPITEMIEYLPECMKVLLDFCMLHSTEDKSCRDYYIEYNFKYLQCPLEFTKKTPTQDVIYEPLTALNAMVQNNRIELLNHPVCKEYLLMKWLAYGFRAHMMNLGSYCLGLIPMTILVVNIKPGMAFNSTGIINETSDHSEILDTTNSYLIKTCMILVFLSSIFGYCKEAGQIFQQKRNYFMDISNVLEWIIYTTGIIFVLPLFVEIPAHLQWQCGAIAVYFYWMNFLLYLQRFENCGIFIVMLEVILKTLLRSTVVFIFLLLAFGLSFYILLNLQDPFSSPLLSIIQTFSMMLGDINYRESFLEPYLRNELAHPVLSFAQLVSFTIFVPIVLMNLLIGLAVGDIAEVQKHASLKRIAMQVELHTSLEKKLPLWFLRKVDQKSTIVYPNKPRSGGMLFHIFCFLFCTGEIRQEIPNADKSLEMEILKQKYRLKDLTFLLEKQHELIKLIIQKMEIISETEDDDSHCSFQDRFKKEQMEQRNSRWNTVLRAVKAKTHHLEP

With `CC(C)C(NC(=O)c1ccccc1)C(=O)c1ccc(C#N)cc1` (racemic), the IC50 in series [1] is 3980 nM. For the same molecule, the kinetic solubility in series [2] was found to be 150 µM (≈ 46 µg/mL).

In the case of `O=C(CNC(=O)c1ccccc1)c1ccc(Cl)cc1`, the pIC50 entry in series [1] and in series [3] was “inactive” each time. In the case of `O=C(NC1(C(=O)c2ccc(Cl)cc2)CCC1)c1ccccc1`, the pIC50 entry in series [1] and in series [3] was “inactive” in each case.

On to `CC(C)C(NC(=O)c1cnn(C(C)(C)C)c1C(F)(F)F)C(=O)c1ccc2nonc2c1` (stereo unspecified), for which the IC50 in series [3] is 398 nM. For the molecule `COc1ccc(C(=O)NC(C(=O)c2ccc(C#N)cc2)C(C)C)cc1` (stereo unspecified), the IC50 in series [1] is 12600 nM; in series [3], 6310 nM. The matching figures for `CC(C)(C)C(NC(=O)c1ccccc1)C(=O)c1ccc(Cl)cc1` (stereo unspecified): 1000 nM and 398 nM. For `CC(C)C(NC(=O)c1ccccc1)C(=O)c1ccc(Br)cc1` (racemic) the same measures were 7940 nM and 1260 nM. As to `CC(C)C(NC(=O)Nc1ccc(F)cc1)C(=O)c1ccc(C#N)cc1` (stereo unspecified), the pIC50 entry in series [1] and in series [3] was “inactive” throughout.

With `CC(C)C(NC(=O)c1ccccc1)C(=O)c1ccc(Cl)c(Cl)c1` (racemic), in series [1], the half-inhibitory concentration (IC50) was 3980 nM. As for `CC(C)C(C)(NC(=O)c1ccccc1)C(=O)c1ccc(Cl)cc1` (stereo unspecified), the IC50 in series [1] was 3160 nM. Also, in series [3], the pIC50 entry is “inactive”. For `CC(C)C(NC(=O)c1ccccc1)C(=O)c1ccc(Cl)cc1` (single isomer, unassigned; isomer 1), the values for the IC50 in series [1] and in series [3] were 1000 nM and 398 nM, respectively. Consider `CC(C)C(NC(=O)c1cc(Cl)ccc1F)C(=O)c1ccc(C#N)cc1` (stereo unspecified), for which the pIC50 result in series [1] is “inactive”. The half-maximal inhibitory concentration (IC50) in series [3] was 2000 nM. In the case of `CC(C)C(NC(=O)OC(C)(C)C)C(=O)c1ccc(Cl)cc1` (stereo unspecified), the 50% inhibitory concentration (IC50) in series [1] was 1000 nM; in series [3], 794 nM. As to `CC(C)C(NC(=O)c1ccccc1)C(=O)c1ccccc1` (racemic), the pIC50 result in series [1] is “inactive”. In addition, in series [3], the negative logarithm of the IC50 (pIC50) was below 4.5. In the case of `CC(C)C(NC(=O)N(C)C(C)(C)C)C(=O)c1ccc(C#N)cc1` (stereo unspecified), the IC50 in series [1] is 3980 nM. `CC(C)C(NC(=O)c1cc(C(F)(F)F)ccc1Cl)C(=O)c1ccc(C#N)cc1` (stereo unspecified): the 50% inhibitory concentration (IC50) is 398 nM in series [1] and 316 nM in series [3]. Take `CC(C)C(NC(=O)c1ccc(Cl)cc1)C(=O)c1ccc(C#N)cc1` (stereo unspecified): the IC50 in series [1] is 398 nM. As for `CC(C)C(NC(=O)c1cnoc1C(C)(C)C)C(=O)c1ccc(C#N)cc1` (stereo unspecified), the IC50 is 1000 nM in series [1] and 501 nM in series [3]. The matching figures for `CC(C)C(NC(=O)c1cc2ccccc2n1C)C(=O)c1ccc(C#N)cc1` (stereo unspecified): 3980 nM and 1580 nM. As for `CC(C)C(NC(=O)c1ccccc1)C(=O)c1ccc(S(C)(=O)=O)cc1` (racemic), the pIC50 entry in series [1] and in series [3] was “inactive” throughout. With `CC(C)C(NC(=O)N1CCc2ccccc2C1)C(=O)c1ccc(C#N)cc1` (stereo unspecified), the IC50 in series [1] and in series [3] was 5010 nM in each case. Also, the Stability entry in series [4] was “Unstable”. Take `CCCCCCCCCC(=O)NC(C(=O)c1ccc(C#N)cc1)C(C)C` (stereo unspecified): the IC50 in series [1] is 2000 nM; in series [3], 1000 nM. On to `CCCC(NC(=O)c1ccccc1)C(=O)c1ccc(Cl)cc1` (stereo unspecified), for which the pIC50 result in series [1] and in series [3] was “inactive” throughout. Regarding `CC(C)C(NC(=O)NCc1ccccc1)C(=O)c1ccc(C#N)cc1` (stereo unspecified), the pIC50 entry in series [1] and in series [3] was “inactive” throughout.

`CC(C)C(NC(=O)OC(C)(C)C)C(=O)c1ccc(Cl)cn1` (stereo unspecified): the half-inhibitory concentration (IC50) in series [1] is 5010 nM; in series [3], 15800 nM. `CC(C)C(NC(=O)c1ccccc1)C(=O)c1ccc(Cl)cc1` (single isomer, unassigned; isomer 2): the pIC50 result in series [1] and in series [3] was “inactive” each time. On to `CC(C)C(NC(=O)OC(C)(C)C)C(=O)c1ccc(C#N)c(F)c1` (stereo unspecified), for which the IC50 in series [1] is 1260 nM; in series [3], 2000 nM. The matching figures for `CC(C)C(NC(=O)c1ccccc1)C(=O)c1ccc(Cl)cc1` (racemic): 2510 nM and 1260 nM. As for `O=C(NC(C(=O)c1ccc(Cl)cc1)C1CC1)c1ccccc1` (stereo unspecified), the half-inhibitory concentration (IC50) in series [1] and in series [3] was 2000 nM in each case. Take `CC(C)C(NC(=O)OC(C)(C)C)C(=O)c1ccc(C#N)cc1` (stereo unspecified): the IC50 is 6310 nM in series [1] and 2510 nM in series [3]. The matching figures for `CC(C)C(NC(=O)c1ccccc1)C(=O)c1ccc(F)cc1` (racemic): 5010 nM and 7940 nM. On to `CC(C)C(NC(=O)c1ccccc1)C(=O)c1cccc(Cl)c1` (racemic), for which, in series [1], the pIC50 entry was “inactive”. In addition, the negative-log IC50 (pIC50) in series [3] was below 4.5.

As for `CC(C)C(NC(=O)c1ccccc1)C(=O)c1ccc([N+](=O)[O-])cc1` (racemic), the IC50 in series [1] is 316 nM; in series [3], 251 nM. The matching figures for `CC(C)C(NC(=O)c1ccccc1C(F)(F)F)C(=O)c1ccc(C#N)cc1` (stereo unspecified): 3160 nM and 5010 nM. As to `CC(C)C(NC(=O)c1ccc(Cl)cc1Cl)C(=O)c1ccc(C#N)cc1` (stereo unspecified), the IC50 in series [1] was 5010 nM; in series [3], 2510 nM. As for `CC(C)C(NC(=O)N(C)C(C)(C)C)C(=O)c1ccc(Cl)cc1` (stereo unspecified), the values for the concentration for half-maximal inhibition (IC50) in series [1] and in series [3] were 251 nM and 631 nM, respectively.

As for `CC(C)C(NC(=O)c1ccc(Cl)cc1F)C(=O)c1ccc(C#N)cc1` (stereo unspecified), the IC50 in series [1] was 3160 nM; in series [3] it was 3980 nM. Turning to `Cc1noc(C(C)C)c1C(=O)NC1C(=O)c2ccc(Cl)cc2CC1(C)C` (stereo unspecified), in series [3], the pIC50 entry was “inactive”. Turning to `Cc1noc(-c2ccccc2)c1C(=O)NC(C(=O)c1ccc(C#N)cc1)C(C)C` (stereo unspecified), the values for the half-inhibitory concentration (IC50) in series [1] and in series [3] were 7940 nM and 3980 nM, respectively. For `Cc1noc(C(C)C)c1C(=O)NC(C(=O)c1ccc(C#N)cc1)C(C)C` (stereo unspecified) the same measures were 1580 nM and 2000 nM.

Consider `Cc1noc(C(C)C)c1C(=O)NC(C(=O)c1ccc(C#N)c(F)c1)C(C)(C)C` (stereo unspecified), for which, in series [3], the 50% inhibitory concentration (IC50) was 200 nM. The molecule also showed a kinetic solubility in series [2] of 80 µM (≈ 30.8 µg/mL). For `CC(C)C(NC(=O)c1cc(Cl)ccc1C(F)(F)F)C(=O)c1ccc([N+](=O)[O-])cc1` (stereo unspecified) the same measures were 10 nM and below 1 µM.

As to `CC(C)C(NC(=O)NC(C)(C)C)C(=O)c1ccc(Cl)cc1` (stereo unspecified), the half-maximal inhibitory concentration (IC50) was 2000 nM in series [1] and 2510 nM in series [3]. Regarding `CC(C)C(NC(=O)c1ccccc1)C(=O)c1ccc(N)cc1` (racemic), the pIC50 result in series [1] and in series [3] was “inactive” each time. Take `C=CCN(CC=C)c1ccc(C(=O)C(NC(=O)c2ccccc2)C(C)C)cc1` (racemic): the pIC50 result in series [1] was “inactive”. The pIC50 in series [3] was below 4.5.

As usually defined, the IC50 is the concentration that gives 50% inhibition. In general, solubility (kinetic) refers to solubility judged after dilution from a stock solution rather than from solid. Usually pIC50 stands for the negative decadic logarithm of the IC50, by convention in mol/L.
